Shown is part of a subset that was picked to be rich in hits.
T cruzi HTS: inhibitors of intracellular Trypanosoma cruzi, primary screen, cell-based, plate reader, single point, set 2. intracellular Trypanosoma cruzi in host cells. activity score (inhibition), % at 5.01 µM. 4.9% of 22,000 active; in the data active means activity score above about 55%; inconclusive means no clear call, values can overlap the other calls;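 further: parasites and compound incubated about four days before reading; 0% = median of neutral control wells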
INS-1E rescue: protection of INS-1E cells from cytokine death, primary screen, ATP luminescence, single point | INS-1E cytokine-induced death, 48 h; normalised: neutral wells 0, positive control 100 | protection from cytokine-induced ATP loss, % at 10 µM | 0.1% of 20,000 active | AID 488910, 2010;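 active means mean replicate protection from cytokine-induced ATP loss at least 50% and at least 75% of replicates each reaching 50%; inconclusive means meets only one of the two criteria, mean or replicate share; inactive means fails both the mean and replicate share criteria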
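Assay system – rat INS-1E insulinoma cell line · Quantity – 8000 cells per well · Buffer or medium – RPMI without phenol red, 5% FBS · Schedule – 48 h co-treatment, 10 min post-lysis read · Technique – luminescent ATP assay (CellTiter-Glo)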
A1 apoptosis 2: A1 inhibitors via caspase activation, primary screen, cell-based, luminescence, HTS, two replicates | MEF A1-2A-BIM cells, caspase-Glo luminescence, 3 h; percent of clofoctol response, DMSO zero | caspase activation, % (concentration not given with the values) | 24,000 tested, under 10 active | AID 2465, 2010; in the data active means caspase activation above about 5.9%; inconclusive means no clear call, values can overlap the other calls; inactive means below about 2.2%
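system = A1-2A-BIM-expressing MEF cells | quantity = 2500 MEF cells/well | dosing = 50 nL compound per well, pinned | schedule = overnight cell settling, then 3 h compound exposure, 37 °C | signal = luminescence from DEVD-luciferin Caspase-Glo reagent, 1:1 in 50 mM HEPES, 1 h RT | read-out = Caspase-3/7 activation, seen as rise in luminescence signal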
* hit, by the source's call; ? = inconclusive; / = not tested or not shown.

SMILES	T cruzi HTS	INS-1E rescue	A1 apoptosis 2
COC(=O)CCCCCCC(=O)N/N=C/c1c(F)c(F)c(F)c(F)c1F	-11	17	/
OC[C@@H]1[C@H]2c3ccccc3OC1(CO)N=C1SCCCN12	/	/	0
C[C@@H]1CCCCO[C@H](CN(C)Cc2ccc(C(F)(F)F)cc2)[C@@H](C)CN([C@@H](C)CO)C(=O)c2cc(NC(=O)c3ccccc3)ccc2O1	/	/	-1
C[C@H]1CN([C@@H](C)CO)C(=O)c2cccc(NC(=O)c3ccncc3)c2O[C@@H]1CN(C)Cc1ccc(C(F)(F)F)cc1	78*	17	0
Cc1cc(C(=O)Nc2cccc3c2O[C@@H](CN(C)Cc2ccc(C(=O)Nc4ccccc4N)cc2)[C@@H](C)CN([C@H](C)CO)C3=O)n(C)n1	54	-15	/
N#Cc1ccc(/C=N/NC(=O)c2ccc(C(=O)NO)cc2)cc1	2	10	/
C[C@@H]1CN([C@H](C)CO)C(=O)c2cccc(NC(=O)Nc3cccc4ccccc34)c2O[C@@H]1CN(C)Cc1ccc(C(=O)Nc2ccccc2N)cc1	/	/	0
C[C@H](CO)N1C[C@H](C)[C@@H](CN(C)Cc2ccc(C(F)(F)F)cc2)Oc2ccc(NC(=O)Cc3cn(C)c4ccccc34)cc2CC1=O	/	/	0
COc1ccc(/C=N/NC(=O)CCCCCCC(=O)O)c(O)c1	-18	14	/
C[C@@H]1CN([C@@H](C)CO)C(=O)Cc2cc(NC(=O)Nc3cccc4ccccc34)ccc2O[C@@H]1CN(C)Cc1ccc(C(F)(F)F)cc1	91*	-23	0
COc1ccc(S(=O)(=O)Nc2ccc3c(c2)CC(=O)N([C@H](C)CO)C[C@@H](C)[C@H](CN(C)Cc2ccc(C(=O)Nc4ccccc4N)cc2)O3)cc1	/	/	-1
C[C@@H]1CN([C@H](C)CO)C(=O)c2cccc(NC(=O)CCCCCC(=O)Nc3ccccc3N)c2O[C@H]1CN(C)Cc1ccc(-c2ccccc2)cc1	71*	-7	/
C[C@H]1CN([C@@H](C)CO)C(=O)c2cccc(NC(=O)c3nc4ccccc4s3)c2O[C@@H]1CN(C)S(=O)(=O)c1ccc(Cl)cc1	78*	-17	-1
C[C@H](CO)N1C[C@H](C)[C@H](CN(C)Cc2ccc(C(=O)Nc3ccccc3N)cc2)Oc2ccc(NC(=O)Nc3ccc(F)cc3)cc2CC1=O	66*	31	/
C[C@H](CO)N1C[C@H](C)[C@H](CN(C)Cc2ccc(C(=O)Nc3ccccc3N)cc2)Oc2c(NS(=O)(=O)c3ccc(Cl)cc3)cccc2C1=O	53	-6	1
O=C(CCCCCCC(=O)N/N=C/c1cc(F)ccc1O)NO	/	/	0
C[C@@H]1CN([C@@H](C)CO)C(=O)Cc2cc(NC(=O)Nc3ccc(C(F)(F)F)cc3)ccc2O[C@@H]1CN(C)C(=O)Nc1ccc(C(F)(F)F)cc1	76*	-11	1
COc1ccc([Si](C)(C)[C@@H]2[C@@H](CCO)O[C@]3(C(=O)N(Cc4ccc(N5CCC5=O)cc4)c4ccccc43)[C@H]2C)cc1	/	/	-1
O=C(NCCN1CCOCC1)[C@@]1(Cc2ccccc2)N=C(c2ccc(OCCCO)cc2)O[C@H]1c1ccccc1	/	/	0
COC(=O)CCCCCCC(=O)N/N=C/[C@H](O)[C@@H](O)[C@H](O)CO	-4	-5	0
CN(C)CCCCNC(=O)[C@@H]1C[C@@H]2C(=O)N[C@@H](Cc3ccccc3)C(=O)N2[C@@H]1c1ccc(O)cc1	/	/	0
C[C@@H]1CN([C@@H](C)CO)C(=O)c2cccc(NC(=O)Nc3ccc(C(F)(F)F)cc3)c2O[C@@H]1CN(C)Cc1ccc(-c2ccccc2)cc1	65*	-86	/
O=C(CCCCCC(=O)N/N=C/c1cccnc1)NO	-3	8	0
C[C@H]1CN([C@@H](C)CO)C(=O)Cc2cc(NC(=O)Nc3ccc(C(F)(F)F)cc3)ccc2O[C@H]1CN(C)Cc1ccc(Oc2ccccc2)cc1	4	-19	-1
C[C@H]1CN([C@@H](C)CO)C(=O)c2cc(NC(=O)Nc3cccc4ccccc34)ccc2O[C@H]1CN(C)S(=O)(=O)c1ccc(F)cc1	65*	-15	/
SMILES	T cruzi HTS	INS-1E rescue	A1 apoptosis 2
COC(=O)C(CC#Cc1ccc2c(c1)[C@]1(C(=O)N2)[C@H](C(=O)NC[C@H](O)c2ccccc2)[C@H]2C(=O)O[C@H](c3ccccc3)[C@H](c3ccccc3)N2[C@@H]1c1ccc(O)cc1)C(=O)OC	/	/	1
C=CCN1C(=O)[C@]2(O[C@H](CCO)[C@@H]([Si](C)(C)c3ccc(OC)cc3)[C@@H]2C)c2cc(I)ccc21	/	/	9.0*
C=CCOC(=O)C(=O)/C=C/C1CC1	/	/	2
C[C@@H]1CN([C@@H](C)CO)C(=O)Cc2cc(NS(=O)(=O)c3ccc(F)cc3)ccc2O[C@@H]1CN(C)Cc1ccc(Oc2ccccc2)cc1	75*	-25	/
O=C(NO)c1cccc(C(=O)N/N=C/c2cccc(OCCO)c2)c1	-9	-2	-2
C[C@H](CO)N1C[C@H](C)[C@@H](CN(C)C(=O)Nc2ccc(C(F)(F)F)cc2)Oc2c(NC(=O)c3ccncc3)cccc2C1=O	15	11	0
C[C@@H]1CN([C@H](C)CO)C(=O)c2cccc(NS(=O)(=O)c3cn(C)cn3)c2O[C@@H]1CN(C)CC1CCCCC1	60*	1	1
COc1ccc(NC(=O)Nc2ccc3c(c2)CC(=O)N([C@@H](C)CO)C[C@@H](C)[C@H](CN(C)Cc2ccc(C(F)(F)F)cc2)O3)cc1	/	/	1
C=CCOC(=O)[C@H]1[C@@H]2C(=O)O[C@@H](c3ccccc3)[C@@H](c3ccccc3)N2[C@@H](c2ccc(OCCOC(=O)[C@@H]3C[C@@H]4C(=O)N[C@@H](Cc5ccccc5)C(=O)N4[C@@H]3c3cccc(OCCO)c3)cc2)[C@]12C(=O)Nc1ccc(I)cc12	/	/	-1
C[C@@H]1CN([C@@H](C)CO)C(=O)c2cc(NS(=O)(=O)c3ccc(Cl)cc3)ccc2O[C@@H]1CN(C)Cc1ccc(C(F)(F)F)cc1	84*	-31	-1
COCCOC(=O)N1C(=O)[C@@]2(c3ccccc31)[C@H](C(N)=O)[C@H]1C(=O)O[C@H](c3ccccc3)[C@H](c3ccccc3)N1[C@@H]2c1ccc(OCCO)cc1	/	/	-1
COc1ccc(NC(=O)Nc2cccc3c2O[C@@H](CN(C)Cc2ccc(Oc4ccccc4)cc2)[C@@H](C)CN([C@@H](C)CO)C3=O)cc1	36	-39	-1
C[C@@H]1CN([C@@H](C)CO)C(=O)c2cccc(NC(=O)c3nc4ccccc4s3)c2O[C@H]1CN(C)C(=O)Nc1ccc(F)cc1	-2	1	1
C[C@@H]1CN([C@@H](C)CO)C(=O)Cc2cc(NC(=O)Nc3ccc(C(F)(F)F)cc3)ccc2O[C@H]1CN(C)S(=O)(=O)c1ccc(Cl)cc1	/	/	1
C[C@H]1CN([C@@H](C)CO)C(=O)c2cccc(NC(=O)c3cnccn3)c2O[C@H]1CN(C)Cc1ccc(C(=O)Nc2ccccc2N)cc1	67*	-21	1
C[C@@H]1CN([C@H](C)CO)C(=O)c2cccc(NC(=O)C3CCCCC3)c2O[C@@H]1CN(C)Cc1ccc(-c2ccccc2)cc1	46	-65	/
CC(/C=C/C(=O)NO)=C\c1ccccc1OCc1cn(CCNC(=O)Nc2ccccc2)nn1	/	/	0
O=C(N/N=C/c1cccnc1Cl)c1ccccc1O	0	-31	/
